Source: ChEMBL document CHEMBL4118273, “Design, Synthesis, and Biological Evaluation of Pyrimido[4,5- d]pyrimidine-2,4(1 H,3 H)-diones as Potent and Selective Epidermal Growth Factor Receptor (EGFR) Inhibitors against L858R/T790M Resistance Mutation” (J Med Chem, 2018)
In brackets after ≈: the same amount, converted by molar mass.

Experiments:
[1] = molecular target: Epidermal growth factor receptor (Homo sapiens, UniProt P00533, L858R/T790M); assay: Inhibition of recombinant human GST-tagged EGFR L858R/T790M double mutant expressed in baculovirus expression system using Poly(Glu,Tyr)4:1 as substrate after 1 hr by ELISA
Epidermal growth factor receptor (Homo sapiens, UniProt P00533, L858R/T790M), sequence (P00533 25-1210 T790M/L858R limits assumed): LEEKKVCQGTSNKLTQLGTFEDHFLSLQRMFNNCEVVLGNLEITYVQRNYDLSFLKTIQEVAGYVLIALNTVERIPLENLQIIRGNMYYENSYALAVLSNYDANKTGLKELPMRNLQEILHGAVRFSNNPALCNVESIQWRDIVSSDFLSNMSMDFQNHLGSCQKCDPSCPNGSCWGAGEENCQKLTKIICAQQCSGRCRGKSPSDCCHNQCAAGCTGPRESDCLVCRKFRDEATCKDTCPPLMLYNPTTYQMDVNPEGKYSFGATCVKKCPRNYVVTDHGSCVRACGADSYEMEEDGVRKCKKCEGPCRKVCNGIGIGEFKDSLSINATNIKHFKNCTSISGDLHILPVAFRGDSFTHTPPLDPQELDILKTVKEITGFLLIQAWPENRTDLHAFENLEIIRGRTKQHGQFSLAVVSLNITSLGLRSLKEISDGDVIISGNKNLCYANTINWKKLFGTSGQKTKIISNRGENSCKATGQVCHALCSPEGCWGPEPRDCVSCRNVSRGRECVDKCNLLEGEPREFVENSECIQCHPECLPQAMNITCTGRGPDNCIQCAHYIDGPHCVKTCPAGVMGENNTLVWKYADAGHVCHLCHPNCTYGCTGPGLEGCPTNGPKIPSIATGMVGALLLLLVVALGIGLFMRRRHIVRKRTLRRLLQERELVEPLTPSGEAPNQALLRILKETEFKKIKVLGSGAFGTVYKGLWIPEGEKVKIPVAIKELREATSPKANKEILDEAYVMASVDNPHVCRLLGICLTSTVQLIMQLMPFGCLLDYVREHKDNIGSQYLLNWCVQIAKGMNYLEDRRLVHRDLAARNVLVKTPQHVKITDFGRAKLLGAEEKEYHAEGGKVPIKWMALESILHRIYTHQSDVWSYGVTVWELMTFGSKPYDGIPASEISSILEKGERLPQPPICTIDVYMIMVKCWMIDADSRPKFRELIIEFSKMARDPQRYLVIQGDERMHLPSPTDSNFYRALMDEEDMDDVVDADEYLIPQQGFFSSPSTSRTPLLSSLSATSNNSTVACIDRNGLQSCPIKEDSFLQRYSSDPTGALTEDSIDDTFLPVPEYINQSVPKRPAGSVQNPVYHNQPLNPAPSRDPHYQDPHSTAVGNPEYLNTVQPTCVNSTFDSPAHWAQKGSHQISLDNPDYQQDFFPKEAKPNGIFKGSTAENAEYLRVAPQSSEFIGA

Homo sapiens = species: Homo sapiens; assay: Selectivity ratio of IC50 for recombinant human GST-tagged EGFR (668 to 1210 residues) expressed in baculovirus expression system to IC50 for recombinant human GST-tagged EGFR L858R/T790M double mutant expressed in baculovirus expression system
Method in brief: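 ELISA-based EGFR tyrosine kinase assay run on wild-type and L858R/T790M enzymes. IC50 values come from at least three independent determinations, reported as means ± SD. Selectivity is the wild-type IC50 divided by the L858R/T790M IC50.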

A-431 = assay: Cytotoxicity against human A431 cells harboring wild type EGFR assessed as reduction in cell viability after 72 hrs by SRB assay; type: cell-based; conditions: A-431, 72 h
Method in brief: (§1)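 Cell growth inhibition measured by sulforhodamine B colorimetric assay in H1975 (EGFR L858R/T790M) and A431 (overexpressed wild-type EGFR) cells; IC50 values are means ± SD of at least three independent determinations. Selectivity is taken as the A431:H1975 IC50 ratio.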

NCI-H1975 = assay: Antiproliferative activity against human NCI-H1975 cells harboring EGFR L858R/T790M double mutant after 72 hrs by SRB assay; type: functional, cell-based; conditions: NCI-H1975, 72 h; method in brief: as §1
[2] = Aqueous solubility in pH 7.4 PBS buffer by UV-Visible spectrophotometric method; type: physicochemical
Method in brief: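 Solubility determined in 0.1 M PBS, pH 7.4, by UV-visible spectrophotometry.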

[3] = molecular target: Epidermal growth factor receptor (Homo sapiens, UniProt P00533); assay: Inhibition of wild type EGFR in EGF-stimulated human A431 cells assessed as reduction in Akt phosphorylation at Ser-473 residue up to 1000 nM by Western blot method
Epidermal growth factor receptor (Homo sapiens, UniProt P00533), sequence (P00533 whole entry): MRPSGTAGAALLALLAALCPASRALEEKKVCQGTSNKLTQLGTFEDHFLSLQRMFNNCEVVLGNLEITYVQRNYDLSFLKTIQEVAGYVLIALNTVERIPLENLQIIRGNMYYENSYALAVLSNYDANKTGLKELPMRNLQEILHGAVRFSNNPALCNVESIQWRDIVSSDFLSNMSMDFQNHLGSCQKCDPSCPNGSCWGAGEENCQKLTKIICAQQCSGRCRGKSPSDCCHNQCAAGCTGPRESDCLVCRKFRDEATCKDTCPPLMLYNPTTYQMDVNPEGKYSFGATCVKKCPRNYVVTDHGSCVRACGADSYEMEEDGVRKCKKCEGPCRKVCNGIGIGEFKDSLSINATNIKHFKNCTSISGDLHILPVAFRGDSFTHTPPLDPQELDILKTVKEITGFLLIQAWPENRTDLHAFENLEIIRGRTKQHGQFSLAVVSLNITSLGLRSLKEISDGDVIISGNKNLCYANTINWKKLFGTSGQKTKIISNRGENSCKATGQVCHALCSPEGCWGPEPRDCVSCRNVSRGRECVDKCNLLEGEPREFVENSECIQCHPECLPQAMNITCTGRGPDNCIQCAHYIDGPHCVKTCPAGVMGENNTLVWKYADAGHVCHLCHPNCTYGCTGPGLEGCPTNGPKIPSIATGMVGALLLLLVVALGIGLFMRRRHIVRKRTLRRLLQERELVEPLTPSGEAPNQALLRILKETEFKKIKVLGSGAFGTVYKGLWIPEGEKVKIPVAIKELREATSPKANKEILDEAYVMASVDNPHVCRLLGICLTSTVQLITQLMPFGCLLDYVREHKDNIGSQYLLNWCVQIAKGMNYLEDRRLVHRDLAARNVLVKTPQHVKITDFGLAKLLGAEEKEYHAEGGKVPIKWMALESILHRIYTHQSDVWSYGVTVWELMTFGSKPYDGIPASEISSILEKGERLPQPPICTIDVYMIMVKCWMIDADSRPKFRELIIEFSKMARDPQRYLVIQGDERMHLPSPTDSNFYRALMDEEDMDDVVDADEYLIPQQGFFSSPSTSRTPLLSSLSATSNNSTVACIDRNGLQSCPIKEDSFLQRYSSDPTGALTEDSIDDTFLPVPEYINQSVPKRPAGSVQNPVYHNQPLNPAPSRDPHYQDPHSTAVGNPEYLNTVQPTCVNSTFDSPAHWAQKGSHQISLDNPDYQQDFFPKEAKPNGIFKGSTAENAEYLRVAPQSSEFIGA
Method in brief: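 A431 cells lysed in Tris-HCl pH 6.8 buffer with DTT, SDS and glycerol; equal protein amounts resolved on 8% SDS-PAGE, transferred to nitrocellulose and probed for p-EGFR (Y1068), total EGFR, p-AKT (Ser473), total AKT and GAPDH.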

[4] = Efflux ratio of apparent permeability from apical to basolateral side in MDCK2 cells at 2 uM after 2.5 hrs by LC-MS/MS method; type: ADME, cell-based, Canis lupus familiaris, MDCK-II; conditions: dog, MDCK
[5] = Half life in human liver microsomes at 0.1 uM after 60 mins in presence of NADPH by LC-MS/MS analysis; type: ADME, microsome
Method in brief: (§2)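 Human or mouse liver microsomes (0.33 mg/mL protein) in 0.1 M Tris/HCl pH 7.4 with 5 mM MgCl2, 1 mM NADPH, 0.01% DMSO and 0.005% BSA; test compound at 0.1 µM final, 37 °C for 60 min. Aliquots at 0, 7, 17, 30 and 60 min quenched by methanol precipitation, centrifuged and analysed by LC-MS/MS.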

[6] = Half life in mouse liver microsomes at 0.1 uM after 60 mins in presence of NADPH by LC-MS/MS analysis; type: ADME, microsome; method in brief: as §2
Cytochrome P450 1A2 = molecular target: T1, Cytochrome P450 1A2 (Homo sapiens, UniProt P05177); assay: Inhibition of human CYP1A2 (unknown origin); type: ADME
T1 sequence (P05177 whole entry): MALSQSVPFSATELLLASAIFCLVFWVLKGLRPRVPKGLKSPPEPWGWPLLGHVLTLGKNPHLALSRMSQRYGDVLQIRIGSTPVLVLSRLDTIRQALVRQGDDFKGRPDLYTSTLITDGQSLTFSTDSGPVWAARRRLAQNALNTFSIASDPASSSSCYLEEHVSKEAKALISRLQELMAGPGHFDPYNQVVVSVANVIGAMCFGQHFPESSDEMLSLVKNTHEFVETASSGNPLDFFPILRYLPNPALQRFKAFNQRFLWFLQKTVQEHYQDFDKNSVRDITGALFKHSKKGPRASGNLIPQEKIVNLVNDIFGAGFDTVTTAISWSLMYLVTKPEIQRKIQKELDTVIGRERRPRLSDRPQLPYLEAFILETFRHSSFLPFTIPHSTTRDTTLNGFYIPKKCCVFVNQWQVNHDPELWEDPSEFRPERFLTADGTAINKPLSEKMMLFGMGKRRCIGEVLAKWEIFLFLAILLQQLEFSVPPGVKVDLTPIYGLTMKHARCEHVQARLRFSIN

Cytochrome P450 2C9 = Cytochrome P450 2C9 (Homo sapiens, UniProt P11712); assay: Inhibition of human CYP2C9 (unknown origin); type: ADME
Cytochrome P450 2C9, sequence (P11712 whole entry): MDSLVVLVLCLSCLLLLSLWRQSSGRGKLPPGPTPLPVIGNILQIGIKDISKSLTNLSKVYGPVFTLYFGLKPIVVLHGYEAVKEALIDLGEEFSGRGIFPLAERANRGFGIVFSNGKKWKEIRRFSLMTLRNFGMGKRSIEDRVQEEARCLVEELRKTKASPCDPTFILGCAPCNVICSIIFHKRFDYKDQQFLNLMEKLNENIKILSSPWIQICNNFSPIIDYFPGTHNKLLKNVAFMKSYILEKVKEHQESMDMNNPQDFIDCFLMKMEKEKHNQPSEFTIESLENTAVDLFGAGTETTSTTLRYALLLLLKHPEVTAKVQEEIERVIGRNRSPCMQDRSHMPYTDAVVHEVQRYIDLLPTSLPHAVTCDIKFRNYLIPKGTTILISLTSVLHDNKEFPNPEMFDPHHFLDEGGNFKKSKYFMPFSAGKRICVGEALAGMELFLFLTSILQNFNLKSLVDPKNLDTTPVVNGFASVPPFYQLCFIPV

Cytochrome P450 2C19 = Cytochrome P450 2C19 (Homo sapiens, UniProt P33261); assay: Inhibition of human CYP2C19 (unknown origin); type: ADME
Cytochrome P450 2C19, sequence (P33261 whole entry): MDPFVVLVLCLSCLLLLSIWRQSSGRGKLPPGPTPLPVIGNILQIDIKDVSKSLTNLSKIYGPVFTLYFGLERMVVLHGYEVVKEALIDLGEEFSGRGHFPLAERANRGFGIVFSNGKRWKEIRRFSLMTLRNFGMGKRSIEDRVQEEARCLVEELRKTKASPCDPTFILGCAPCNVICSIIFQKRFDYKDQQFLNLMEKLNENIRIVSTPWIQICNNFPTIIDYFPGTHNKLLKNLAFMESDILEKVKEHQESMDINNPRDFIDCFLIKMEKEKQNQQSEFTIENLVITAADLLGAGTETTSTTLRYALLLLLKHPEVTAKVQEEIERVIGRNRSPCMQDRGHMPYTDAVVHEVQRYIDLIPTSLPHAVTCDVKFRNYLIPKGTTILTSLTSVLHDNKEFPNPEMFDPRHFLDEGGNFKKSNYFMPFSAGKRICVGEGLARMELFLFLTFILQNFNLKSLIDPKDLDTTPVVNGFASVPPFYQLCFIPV

Cytochrome P450 2D6 = Cytochrome P450 2D6 (Homo sapiens, UniProt P10635); assay: Inhibition of human CYP2D6 (unknown origin); type: ADME
Cytochrome P450 2D6, sequence (P10635 whole entry): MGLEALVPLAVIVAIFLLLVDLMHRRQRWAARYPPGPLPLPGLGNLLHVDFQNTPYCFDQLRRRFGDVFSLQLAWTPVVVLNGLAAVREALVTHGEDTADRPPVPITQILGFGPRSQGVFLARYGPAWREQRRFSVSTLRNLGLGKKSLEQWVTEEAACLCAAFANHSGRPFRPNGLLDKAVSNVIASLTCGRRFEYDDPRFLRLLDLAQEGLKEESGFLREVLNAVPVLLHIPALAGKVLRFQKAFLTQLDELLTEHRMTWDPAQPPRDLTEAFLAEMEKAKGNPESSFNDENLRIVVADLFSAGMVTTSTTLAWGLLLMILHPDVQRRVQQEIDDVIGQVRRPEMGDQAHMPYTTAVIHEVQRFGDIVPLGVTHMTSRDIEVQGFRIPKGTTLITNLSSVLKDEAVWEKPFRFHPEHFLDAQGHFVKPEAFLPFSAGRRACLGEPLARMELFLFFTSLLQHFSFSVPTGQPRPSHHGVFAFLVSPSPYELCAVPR

Cytochrome P450 3A4 = Cytochrome P450 3A4 (Homo sapiens, UniProt P08684); assay: Inhibition of human CYP3A4 (unknown origin); type: ADME
Cytochrome P450 3A4, sequence (P08684 whole entry): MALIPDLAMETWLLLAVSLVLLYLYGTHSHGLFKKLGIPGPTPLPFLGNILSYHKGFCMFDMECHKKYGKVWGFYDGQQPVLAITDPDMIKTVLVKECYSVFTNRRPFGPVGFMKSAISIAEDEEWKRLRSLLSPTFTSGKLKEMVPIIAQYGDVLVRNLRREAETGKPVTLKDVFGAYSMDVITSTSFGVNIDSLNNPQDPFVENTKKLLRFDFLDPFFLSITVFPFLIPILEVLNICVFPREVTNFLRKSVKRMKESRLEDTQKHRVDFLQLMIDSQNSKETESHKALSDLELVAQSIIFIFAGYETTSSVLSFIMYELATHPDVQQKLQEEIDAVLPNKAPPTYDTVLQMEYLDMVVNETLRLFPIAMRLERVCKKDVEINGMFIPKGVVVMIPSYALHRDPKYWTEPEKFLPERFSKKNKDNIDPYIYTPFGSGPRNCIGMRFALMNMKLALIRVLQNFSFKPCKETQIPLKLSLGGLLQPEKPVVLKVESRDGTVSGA

[7] = Half life in ICR mouse at 1 mg/kg, iv by LC-MS/MS analysis; type: ADME, organism-based; conditions: in vivo
[8] = Tmax in ICR mouse at 1 mg/kg, iv by LC-MS/MS analysis; type: ADME, organism-based; conditions: in vivo
[9] = Cmax in ICR mouse at 1 mg/kg, iv by LC-MS/MS analysis; type: ADME, organism-based; design: dose 1 mg/kg, route intravenous; conditions: in vivo
[10] = Clearance in ICR mouse at 1 mg/kg, iv by LC-MS/MS analysis; type: ADME, organism-based; conditions: in vivo
[11] = Half life in ICR mouse at 10 mg/kg, po by LC-MS/MS analysis; type: ADME, organism-based; conditions: in vivo
[12] = Cmax in ICR mouse at 10 mg/kg, po by LC-MS/MS analysis; type: ADME, organism-based; design: dose 10 mg/kg, route oral; conditions: in vivo
[13] = AUC (0 to t) in ICR mouse at 10 mg/kg, po by LC-MS/MS analysis; type: ADME, organism-based; conditions: in vivo
[14] = AUC (0 to infinity) in ICR mouse at 10 mg/kg, po by LC-MS/MS analysis; type: ADME, organism-based; design: dose 10 mg/kg, route oral, time infinity; conditions: in vivo
[15] = Oral bioavailability in ICR mouse at 10 mg/kg by LC-MS/MS analysis; type: ADME, organism-based; conditions: in vivo
Mus musculus [16] = assay: Toxicity in Balb/c mouse xenografted with human A431 cells assessed as body weight loss at 50 mg/kg/day, po once daily for 14 days measured every 2 to 3 days during compound dosing; type: organism-based; conditions: in vivo
Method in brief: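 A431 or H1975 cells were grown in RPMI-1640 with 10% FBS, and about 2 × 10^6 cells were implanted subcutaneously in the right flank of 4–6-week-old BALB/c mice. At 200–400 mm³, mice were randomized to vehicle or treated groups (n = 6). Dosing was oral, once daily, for 14 days. Body weights were recorded every 2–3 days.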

Mus musculus [17] = assay: Toxicity in Balb/c mouse xenografted with human A431 cells assessed as mortality at 50 mg/kg/day, po once daily for 14 days measured every 2 to 3 days during compound dosing; type: organism-based; conditions: in vivo
Mus musculus [18] = assay: Toxicity in Balb/c mouse xenografted with human NCI-H1975 cells assessed as mortality at 50 mg/kg/day, po once daily for 14 days measured every 2 to 3 days during compound dosing; type: organism-based; conditions: in vivo

C=CC(=O)Nc1cccc(-n2c(=O)n(C(C)C)c(=O)c3cnc(Nc4ccc(N5CCN(C)CC5)cc4OC)nc32)c1 gave an IC50 [1] of 0.0003 µM, a Ratio IC50 (Homo sapiens) of 263 and an IC50 (A-431) of 1.56 µM. For the same compound, the IC50 (NCI-H1975) was 0.044 µM, the solubility [2] was 262 µg/mL (≈ 459 µM) and the “inhibition (INH)” value [3] was “Not Active”. It also gave an efflux ratio at 2.5 h, 2 µM [4] of 9.1, a half-life at 0.1 µM [5] of 85.4 min and a half-life at 0.1 µM [6] of 46.1 min. The IC50 (Cytochrome P450 1A2) was greater than 50 µM, the IC50 (Cytochrome P450 2C9) was greater than 50 µM and the IC50 (Cytochrome P450 2C19) was greater than 50 µM. For the same compound, the IC50 (Cytochrome P450 2D6) was greater than 50 µM, the IC50 (Cytochrome P450 3A4) was 23.9 µM and the half-life [7] was 54 min. The Tmax [8] was 6 min, the Cmax [9] was 311 ng/mL and the clearance [10] was 89.5 mL/min/kg. For the same compound, the half-life [11] was 66 min, the Cmax [12] was 271 ng/mL and the AUC(0-t) [13] was 650 ng·h/mL. For the same compound, the AUC(0-inf) [14] was 658 ng·h/mL, the bioavailability [15] was 35% and the Activity (Mus musculus [16]) was “Non-Toxic”. The Activity (Mus musculus [17]) was “Non-Toxic” and the Activity (Mus musculus [18]) was “Non-Toxic”.
